Data taken from ChEMBL document CHEMBL2069216, “Discovery of novel 2-aminopyridine-3-carboxamides as c-Met kinase inhibitors” (Bioorg Med Chem, 2012).
Values belong to the compound of their own block, whether it stands above or below them. Calls of active or inactive are those of the source. No cut-off for these calls is given here.

Key:
[1] = Antiproliferative activity against human EBC1 cells expressing elevated levels of constitutively active c-Met after 72 hrs by SRB assay; type: functional, cell-based; conditions: EBC-1, 72 h
Procedure, shortened: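 Cells seeded in 96-well plates, exposed the next day to a range of compound concentrations and cultured 72 h. Fixed with cold 10% TCA at 4 °C for 1 h, stained with 0.4% SRB in 1% acetic acid at room temperature, washed with 1% acetic acid, dye solubilized in 10 mM Tris base. OD read at 515 nm.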

[2] = biological target: T1, Hepatocyte growth factor receptor (Homo sapiens, UniProt P08581); assay: Inhibition of c-Met at 1 uM incubated for 60 mins by spectrophotometry
T1 sequence (P08581 whole entry): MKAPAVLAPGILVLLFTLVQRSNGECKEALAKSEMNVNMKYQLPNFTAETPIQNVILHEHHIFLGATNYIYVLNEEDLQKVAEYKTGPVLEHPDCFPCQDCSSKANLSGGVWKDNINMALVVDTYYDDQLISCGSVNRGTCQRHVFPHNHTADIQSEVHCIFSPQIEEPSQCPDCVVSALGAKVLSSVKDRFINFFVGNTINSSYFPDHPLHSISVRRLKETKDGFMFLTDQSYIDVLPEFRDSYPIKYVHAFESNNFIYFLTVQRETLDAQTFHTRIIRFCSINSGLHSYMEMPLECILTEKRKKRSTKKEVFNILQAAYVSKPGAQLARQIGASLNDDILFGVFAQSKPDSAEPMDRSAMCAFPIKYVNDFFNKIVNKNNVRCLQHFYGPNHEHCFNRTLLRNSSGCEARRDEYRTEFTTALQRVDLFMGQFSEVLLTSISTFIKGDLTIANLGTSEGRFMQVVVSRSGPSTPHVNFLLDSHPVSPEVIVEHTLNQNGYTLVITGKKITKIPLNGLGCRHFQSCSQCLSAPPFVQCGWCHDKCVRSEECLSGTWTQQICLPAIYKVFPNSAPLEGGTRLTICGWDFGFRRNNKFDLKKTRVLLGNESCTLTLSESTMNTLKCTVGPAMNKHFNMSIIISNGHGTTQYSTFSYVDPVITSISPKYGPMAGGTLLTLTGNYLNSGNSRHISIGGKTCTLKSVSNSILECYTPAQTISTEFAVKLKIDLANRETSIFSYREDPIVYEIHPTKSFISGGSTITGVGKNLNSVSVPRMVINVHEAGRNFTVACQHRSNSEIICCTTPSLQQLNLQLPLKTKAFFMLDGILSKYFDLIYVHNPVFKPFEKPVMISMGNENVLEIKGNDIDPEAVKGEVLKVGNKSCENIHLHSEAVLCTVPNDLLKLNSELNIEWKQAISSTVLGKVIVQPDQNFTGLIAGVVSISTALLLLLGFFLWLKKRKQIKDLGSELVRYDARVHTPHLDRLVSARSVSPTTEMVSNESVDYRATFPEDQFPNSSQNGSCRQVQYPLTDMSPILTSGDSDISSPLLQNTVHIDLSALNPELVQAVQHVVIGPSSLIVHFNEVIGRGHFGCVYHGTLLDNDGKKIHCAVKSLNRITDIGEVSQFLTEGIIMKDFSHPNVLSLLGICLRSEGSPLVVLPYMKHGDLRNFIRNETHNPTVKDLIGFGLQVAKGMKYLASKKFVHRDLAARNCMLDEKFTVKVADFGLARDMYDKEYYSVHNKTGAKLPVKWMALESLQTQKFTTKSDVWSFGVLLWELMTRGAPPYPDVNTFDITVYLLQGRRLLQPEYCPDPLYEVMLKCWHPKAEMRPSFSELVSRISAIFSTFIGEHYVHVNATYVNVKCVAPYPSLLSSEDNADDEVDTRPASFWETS
Procedure, shortened: (§1)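 Compounds in 1% DMSO; reaction started by adding purified kinase, 60 min at 37 °C. PY99 antibody, then HRP anti-mouse IgG; o-phenylenediamine/H2O2 read at 490 nm. Inhibition % = [1-(A490/A490 control)]×100; IC50 from inhibition curves.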

[3] = biological target: T1, Hepatocyte growth factor receptor; assay: Inhibition of c-Met incubated for 60 mins at spectrophotometry
[4] = biological target: T1, Hepatocyte growth factor receptor; assay: Inhibition of c-Met phosphorylation in human EBC1 cells incubated for 4 hrs by Western blot; type: cell-based
Procedure, shortened: (§2)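 EBC-1 cells grown to exponential phase and treated with compound for 4 h at 37 °C. Lysed in 1× SDS sample buffer, resolved on 10% SDS-PAGE, transferred to nitrocellulose. Probed for phospho-c-Met/c-Met, phospho-ERK1/2/ERK1/2, phospho-AKT/AKT and GAPDH, then HRP anti-rabbit or anti-mouse IgG.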

[5] = biological target: T1, Hepatocyte growth factor receptor; assay: Inhibition of c-Met-mediated ERK1/2 phosphorylation in human EBC1 cells at 0.1 to 10 uM incubated for 4 hrs by Western blot; type: cell-based; procedure, shortened: as §2
[6] = biological target: T1, Hepatocyte growth factor receptor; assay: Inhibition of c-Met-mediated AKT phosphorylation in human EBC1 cells at 0.1 to 10 uM incubated for 4 hrs by Western blot; type: cell-based; procedure, shortened: as §2
[7] = biological target: Macrophage-stimulating protein receptor (Homo sapiens, UniProt Q04912); assay: Inhibition of Ron; procedure, shortened: as §1
[8] = biological target: T2, Tyrosine-protein kinase Mer (Homo sapiens, UniProt Q12866); assay: Inhibition of Mer; procedure, shortened: as §1
T2 sequence (Q12866 whole entry): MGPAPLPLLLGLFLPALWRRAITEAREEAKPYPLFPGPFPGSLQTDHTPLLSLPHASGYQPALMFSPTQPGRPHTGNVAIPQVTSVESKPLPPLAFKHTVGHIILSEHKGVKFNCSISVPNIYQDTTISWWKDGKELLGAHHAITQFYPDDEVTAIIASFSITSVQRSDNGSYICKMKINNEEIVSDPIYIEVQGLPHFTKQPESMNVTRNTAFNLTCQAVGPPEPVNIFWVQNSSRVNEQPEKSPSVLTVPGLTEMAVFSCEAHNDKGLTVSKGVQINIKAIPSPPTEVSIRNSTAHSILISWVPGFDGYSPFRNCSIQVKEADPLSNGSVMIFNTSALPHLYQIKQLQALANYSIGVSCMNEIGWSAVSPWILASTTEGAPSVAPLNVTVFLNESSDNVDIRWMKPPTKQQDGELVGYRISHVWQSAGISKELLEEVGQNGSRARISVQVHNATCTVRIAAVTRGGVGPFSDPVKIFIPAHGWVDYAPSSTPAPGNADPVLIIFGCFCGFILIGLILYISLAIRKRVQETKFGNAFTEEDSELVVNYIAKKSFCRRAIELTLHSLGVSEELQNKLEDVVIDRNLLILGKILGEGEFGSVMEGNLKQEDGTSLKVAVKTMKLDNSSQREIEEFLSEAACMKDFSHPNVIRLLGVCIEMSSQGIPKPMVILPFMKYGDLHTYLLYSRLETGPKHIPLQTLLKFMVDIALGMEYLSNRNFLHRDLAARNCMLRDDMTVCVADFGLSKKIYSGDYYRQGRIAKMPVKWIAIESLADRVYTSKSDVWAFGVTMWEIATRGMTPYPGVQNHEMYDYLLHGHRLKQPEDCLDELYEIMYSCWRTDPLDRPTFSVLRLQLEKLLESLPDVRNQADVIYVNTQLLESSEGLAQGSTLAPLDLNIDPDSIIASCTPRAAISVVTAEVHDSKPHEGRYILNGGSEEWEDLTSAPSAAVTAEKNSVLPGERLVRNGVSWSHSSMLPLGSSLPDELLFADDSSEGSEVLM

[9] = biological target: T3, Tyrosine-protein kinase receptor TYRO3 (Homo sapiens, UniProt Q06418); assay: Inhibition of TYRO3; procedure, shortened: as §1
T3 sequence (Q06418 whole entry): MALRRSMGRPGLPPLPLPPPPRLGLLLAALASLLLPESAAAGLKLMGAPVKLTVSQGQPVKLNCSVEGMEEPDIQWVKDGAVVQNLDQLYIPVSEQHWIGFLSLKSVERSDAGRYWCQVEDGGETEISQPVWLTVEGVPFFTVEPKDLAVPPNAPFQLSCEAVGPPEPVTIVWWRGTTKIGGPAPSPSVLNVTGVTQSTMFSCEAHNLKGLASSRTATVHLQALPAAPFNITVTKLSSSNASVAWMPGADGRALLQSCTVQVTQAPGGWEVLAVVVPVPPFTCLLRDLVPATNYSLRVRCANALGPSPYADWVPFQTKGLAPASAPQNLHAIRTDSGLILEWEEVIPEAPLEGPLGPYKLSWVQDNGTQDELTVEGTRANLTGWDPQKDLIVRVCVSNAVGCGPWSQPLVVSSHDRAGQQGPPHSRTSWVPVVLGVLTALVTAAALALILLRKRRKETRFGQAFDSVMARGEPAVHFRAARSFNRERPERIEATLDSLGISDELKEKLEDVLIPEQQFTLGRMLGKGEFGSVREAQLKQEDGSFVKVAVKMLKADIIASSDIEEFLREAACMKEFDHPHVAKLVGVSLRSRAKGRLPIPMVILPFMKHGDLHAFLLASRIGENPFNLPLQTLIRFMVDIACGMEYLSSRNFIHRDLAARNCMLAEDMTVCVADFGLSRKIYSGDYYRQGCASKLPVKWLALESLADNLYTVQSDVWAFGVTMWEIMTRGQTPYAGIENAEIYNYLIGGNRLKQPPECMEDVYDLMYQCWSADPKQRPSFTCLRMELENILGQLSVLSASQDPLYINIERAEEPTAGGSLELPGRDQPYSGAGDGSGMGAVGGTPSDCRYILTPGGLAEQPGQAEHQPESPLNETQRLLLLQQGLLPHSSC

[10] = biological target: T4, Tyrosine-protein kinase receptor UFO (Homo sapiens, UniProt P30530); assay: Inhibition of Axl; procedure, shortened: as §1
T4 sequence (P30530 whole entry): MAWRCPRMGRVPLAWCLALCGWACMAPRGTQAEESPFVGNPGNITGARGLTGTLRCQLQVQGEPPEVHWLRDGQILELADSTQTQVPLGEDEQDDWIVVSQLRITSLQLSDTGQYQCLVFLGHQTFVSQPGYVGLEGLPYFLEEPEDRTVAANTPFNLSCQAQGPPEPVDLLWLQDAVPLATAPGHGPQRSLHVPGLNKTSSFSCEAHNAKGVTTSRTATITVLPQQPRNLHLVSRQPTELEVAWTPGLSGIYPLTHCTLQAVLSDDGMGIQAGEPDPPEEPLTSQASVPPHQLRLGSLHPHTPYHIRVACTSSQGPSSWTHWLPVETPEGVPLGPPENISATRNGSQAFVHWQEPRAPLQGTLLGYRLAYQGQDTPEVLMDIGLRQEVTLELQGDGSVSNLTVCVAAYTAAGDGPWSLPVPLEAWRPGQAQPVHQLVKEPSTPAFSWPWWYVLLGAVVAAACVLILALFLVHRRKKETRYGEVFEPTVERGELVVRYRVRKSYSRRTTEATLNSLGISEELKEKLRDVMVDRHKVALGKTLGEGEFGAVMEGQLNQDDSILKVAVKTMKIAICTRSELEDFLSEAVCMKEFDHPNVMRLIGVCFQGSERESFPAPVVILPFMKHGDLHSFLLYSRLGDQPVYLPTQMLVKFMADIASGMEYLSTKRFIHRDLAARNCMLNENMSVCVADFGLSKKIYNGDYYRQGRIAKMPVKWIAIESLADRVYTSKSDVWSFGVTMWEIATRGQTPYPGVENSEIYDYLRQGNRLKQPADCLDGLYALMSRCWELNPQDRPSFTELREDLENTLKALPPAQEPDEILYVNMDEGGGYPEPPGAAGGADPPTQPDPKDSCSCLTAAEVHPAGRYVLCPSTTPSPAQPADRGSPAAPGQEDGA

[11] = biological target: Vascular endothelial growth factor receptor 2 (Homo sapiens, UniProt P35968); assay: Inhibition of KDR; procedure, shortened: as §1
[12] = biological target: Epidermal growth factor receptor (Homo sapiens, UniProt P00533); assay: Inhibition of EGFR; procedure, shortened: as §1
Epidermal growth factor receptor, sequence (P00533 whole entry): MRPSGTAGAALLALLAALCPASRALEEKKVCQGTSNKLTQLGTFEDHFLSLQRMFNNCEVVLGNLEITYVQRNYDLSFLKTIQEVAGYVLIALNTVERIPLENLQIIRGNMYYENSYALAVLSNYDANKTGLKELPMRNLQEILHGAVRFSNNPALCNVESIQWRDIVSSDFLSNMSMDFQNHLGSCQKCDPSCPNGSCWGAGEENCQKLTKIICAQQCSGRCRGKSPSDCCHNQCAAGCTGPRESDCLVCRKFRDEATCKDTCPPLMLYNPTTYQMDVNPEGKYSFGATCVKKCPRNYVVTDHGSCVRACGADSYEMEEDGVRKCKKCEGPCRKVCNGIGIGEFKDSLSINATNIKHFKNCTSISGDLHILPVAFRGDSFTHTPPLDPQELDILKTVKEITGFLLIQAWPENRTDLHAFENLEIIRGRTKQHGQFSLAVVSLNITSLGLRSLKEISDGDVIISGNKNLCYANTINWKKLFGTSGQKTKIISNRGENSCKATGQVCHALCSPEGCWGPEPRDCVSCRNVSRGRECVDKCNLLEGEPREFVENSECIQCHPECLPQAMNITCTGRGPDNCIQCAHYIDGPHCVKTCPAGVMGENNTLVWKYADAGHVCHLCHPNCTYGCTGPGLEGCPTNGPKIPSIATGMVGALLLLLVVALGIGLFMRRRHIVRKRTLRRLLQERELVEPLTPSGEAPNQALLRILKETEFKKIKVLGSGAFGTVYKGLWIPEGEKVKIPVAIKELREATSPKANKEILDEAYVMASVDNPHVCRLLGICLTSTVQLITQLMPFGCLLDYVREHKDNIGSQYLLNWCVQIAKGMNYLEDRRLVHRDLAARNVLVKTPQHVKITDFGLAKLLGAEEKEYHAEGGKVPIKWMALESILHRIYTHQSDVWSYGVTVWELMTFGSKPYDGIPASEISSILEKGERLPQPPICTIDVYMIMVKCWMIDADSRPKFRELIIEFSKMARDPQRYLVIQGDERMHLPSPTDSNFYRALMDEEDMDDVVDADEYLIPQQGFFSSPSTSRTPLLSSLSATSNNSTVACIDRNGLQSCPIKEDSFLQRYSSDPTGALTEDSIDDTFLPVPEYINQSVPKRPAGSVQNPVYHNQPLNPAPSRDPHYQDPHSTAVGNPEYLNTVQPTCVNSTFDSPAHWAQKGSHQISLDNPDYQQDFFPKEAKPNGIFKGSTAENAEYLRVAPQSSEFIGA

[13] = biological target: Fibroblast growth factor receptor 1 (Homo sapiens, UniProt P11362); assay: Inhibition of FGFR1; procedure, shortened: as §1
Fibroblast growth factor receptor 1, sequence (P11362 whole entry): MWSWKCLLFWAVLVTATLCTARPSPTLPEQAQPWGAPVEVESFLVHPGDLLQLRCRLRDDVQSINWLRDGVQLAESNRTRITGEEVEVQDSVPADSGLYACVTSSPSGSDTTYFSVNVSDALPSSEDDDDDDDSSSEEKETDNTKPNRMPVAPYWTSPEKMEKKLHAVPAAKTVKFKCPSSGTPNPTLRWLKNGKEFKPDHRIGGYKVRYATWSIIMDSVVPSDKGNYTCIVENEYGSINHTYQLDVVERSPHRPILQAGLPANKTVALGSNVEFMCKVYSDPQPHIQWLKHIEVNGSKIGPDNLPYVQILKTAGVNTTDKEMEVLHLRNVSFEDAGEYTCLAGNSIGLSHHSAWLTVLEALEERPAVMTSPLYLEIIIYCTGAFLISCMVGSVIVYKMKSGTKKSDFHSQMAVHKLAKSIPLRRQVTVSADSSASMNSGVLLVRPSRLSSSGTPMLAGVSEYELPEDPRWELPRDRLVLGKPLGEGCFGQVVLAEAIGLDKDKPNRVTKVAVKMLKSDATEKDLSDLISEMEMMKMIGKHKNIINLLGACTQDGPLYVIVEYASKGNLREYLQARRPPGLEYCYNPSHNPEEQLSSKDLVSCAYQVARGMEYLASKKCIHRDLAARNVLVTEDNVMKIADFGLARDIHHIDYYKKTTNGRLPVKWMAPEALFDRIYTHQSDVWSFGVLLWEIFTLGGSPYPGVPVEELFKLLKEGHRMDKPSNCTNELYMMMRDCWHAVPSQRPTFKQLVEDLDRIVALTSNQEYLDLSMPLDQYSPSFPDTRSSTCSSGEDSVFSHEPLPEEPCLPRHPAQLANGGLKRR

[14] = biological target: Platelet-derived growth factor receptor (Homo sapiens, UniProt P09619+P16234); assay: Inhibition of PDGFR; type: protein-complex assay; procedure, shortened: as §1
[15] = biological target: Vascular endothelial growth factor receptor 1 (Homo sapiens, UniProt P17948); assay: Inhibition of FLT1; procedure, shortened: as §1
[16] = biological target: Tyrosine-protein kinase ABL1 (Homo sapiens, UniProt P00519); assay: Inhibition of ABL; procedure, shortened: as §1
Ephrin type-A receptor 2 = Ephrin type-A receptor 2 (Homo sapiens, UniProt P29317); assay: Inhibition of EPHA2; procedure, shortened: as §1
[17] = biological target: Receptor tyrosine-protein kinase erbB-2 (Homo sapiens, UniProt P04626); assay: Inhibition of ERBB2; procedure, shortened: as §1
[18] = biological target: Receptor tyrosine-protein kinase erbB-4 (Homo sapiens, UniProt Q15303); assay: Inhibition of ERBB4; procedure, shortened: as §1
Receptor tyrosine-protein kinase erbB-4, sequence (Q15303 whole entry): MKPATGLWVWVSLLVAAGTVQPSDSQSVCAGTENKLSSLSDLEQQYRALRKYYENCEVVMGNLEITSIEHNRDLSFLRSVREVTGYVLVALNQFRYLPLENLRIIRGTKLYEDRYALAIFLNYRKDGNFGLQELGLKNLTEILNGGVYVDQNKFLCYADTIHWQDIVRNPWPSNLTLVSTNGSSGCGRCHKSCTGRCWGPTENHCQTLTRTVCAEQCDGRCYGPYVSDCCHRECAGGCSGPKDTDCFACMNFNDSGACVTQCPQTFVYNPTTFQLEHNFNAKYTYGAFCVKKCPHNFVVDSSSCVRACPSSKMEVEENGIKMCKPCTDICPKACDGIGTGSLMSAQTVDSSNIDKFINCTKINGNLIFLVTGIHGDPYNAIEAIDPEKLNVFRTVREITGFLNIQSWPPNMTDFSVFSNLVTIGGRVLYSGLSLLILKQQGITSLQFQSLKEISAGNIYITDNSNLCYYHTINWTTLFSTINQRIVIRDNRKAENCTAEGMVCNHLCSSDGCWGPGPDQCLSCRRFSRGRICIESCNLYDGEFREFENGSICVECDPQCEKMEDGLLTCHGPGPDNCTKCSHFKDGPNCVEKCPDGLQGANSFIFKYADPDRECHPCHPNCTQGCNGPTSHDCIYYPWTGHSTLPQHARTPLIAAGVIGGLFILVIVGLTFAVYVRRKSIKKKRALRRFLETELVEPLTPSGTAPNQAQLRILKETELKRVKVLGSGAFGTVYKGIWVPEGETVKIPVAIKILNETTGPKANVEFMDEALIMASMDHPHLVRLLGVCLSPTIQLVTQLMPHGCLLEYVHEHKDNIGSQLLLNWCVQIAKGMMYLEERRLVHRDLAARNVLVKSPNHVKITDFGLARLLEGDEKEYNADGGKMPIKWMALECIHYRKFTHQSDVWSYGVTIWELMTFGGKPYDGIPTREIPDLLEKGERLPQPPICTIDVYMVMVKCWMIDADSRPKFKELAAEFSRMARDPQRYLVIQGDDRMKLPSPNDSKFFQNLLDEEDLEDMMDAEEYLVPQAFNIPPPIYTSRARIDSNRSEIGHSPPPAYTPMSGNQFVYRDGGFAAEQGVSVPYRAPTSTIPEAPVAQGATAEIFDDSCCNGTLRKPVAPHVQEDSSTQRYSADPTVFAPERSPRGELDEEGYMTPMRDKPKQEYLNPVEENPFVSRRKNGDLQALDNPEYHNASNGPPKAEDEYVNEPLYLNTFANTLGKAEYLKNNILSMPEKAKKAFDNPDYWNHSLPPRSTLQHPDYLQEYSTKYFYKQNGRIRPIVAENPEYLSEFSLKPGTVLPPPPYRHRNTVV

[19] = biological target: T1, Hepatocyte growth factor receptor; assay: Inhibition of c-Met at 10 uM incubated for 60 mins by spectrophotometry; procedure, shortened: as §1

SMILES: Cn1cc(-c2cnc(N)c(C(=O)NCc3c(F)ccc(F)c3Cl)c2)cn1
- IC50 [1]: 6.9 µM

SMILES: Cn1cc(-c2cnc(N)c(C(=O)NCc3c(F)ccc(Cl)c3Cl)c2)cn1
- IC50 [1]: 12.7 µM

SMILES: Cn1cc(-c2cnc(N)c(C(=O)NCc3cc(F)ccc3F)c2)cn1
- IC50 [1]: 15 µM

- inhibition [2]: 27.6%
SMILES: C[C@@H](NC(=O)c1cc(-c2cnn(C3CCOCC3)c2)cnc1N)c1c(Cl)ccc(F)c1Cl

- IC50 [3]: 22 nM
- inhibition [4]: Dose-dependent effect
- inhibition [5]: Active
- inhibition [6]: Active
- IC50 [7]: 8.26 µM
- IC50 [8]: > 10 µM
- IC50 [9]: > 10 µM
- IC50 [10]: > 10 µM
- IC50 [11]: > 10 µM
- IC50 [12]: > 10 µM
- IC50 [13]: 3.48 µM
- IC50 [14]: > 10 µM
- IC50 [15]: 8.16 µM
- IC50 [16]: 4.99 µM
- IC50 (Ephrin type-A receptor 2): 6.18 µM
- IC50 [17]: > 10 µM
- IC50 [18]: > 10 µM
SMILES: C[C@H](NC(=O)c1cc(-c2cnn(C3CCOCC3)c2)cnc1N)c1c(Cl)ccc(F)c1Cl
- IC50 [1]: 1.22 µM

SMILES: Cn1cc(-c2cnc(N)c(C(=O)NCc3ccc(F)c(F)c3)c2)cn1
- IC50 [1]: 14.6 µM

SMILES: CC(NC(=O)c1cc(-c2cnn(C3CCNCC3)c2)cnc1N)c1c(Cl)ccc(F)c1Cl (stereo not given)
- IC50 [1]: 1.46 µM

SMILES: CC(NC(=O)c1cc(-c2cnn(C)c2)cnc1N)c1c(Cl)ccc(F)c1Cl (stereo not given)
- IC50 [1]: > 50 µM

- inhibition [2]: 10.9%
SMILES: CN(Cc1c(F)ccc(Cl)c1F)C(=O)c1cc(-c2cnn(C)c2)cnc1N

SMILES: CC(NC(=O)c1cc(-c2ccc3c(c2)CC(=O)N3)cnc1N)c1c(Cl)ccc(F)c1Cl (stereo not given)
- IC50 [1]: 17.8 µM

SMILES: C[C@@H](Oc1cc(-c2cnn(C3CCNCC3)c2)cnc1N)c1c(Cl)ccc(F)c1Cl [CRIZOTINIB]
- IC50 [1]: 0.053 µM

- inhibition [2]: 13.1%
SMILES: CN(Cc1c(F)ccc(Cl)c1Cl)C(=O)c1cc(-c2cnn(C)c2)cnc1N

SMILES: CC(NC(=O)c1cc(-c2ccc(OCC(=O)N3CCOCC3)cc2)cnc1N)c1c(Cl)ccc(F)c1Cl (stereo not given)
- IC50 [1]: 6.05 µM

- inhibition [2]: 18.1%
SMILES: CN(Cc1c(F)ccc(F)c1Cl)C(=O)c1cc(-c2cnn(C)c2)cnc1N

- inhibition [19]: 34.1%
SMILES: CC(c1c(Cl)ccc(F)c1Cl)n1cnc2ncc(-c3cnn(C4CCNCC4)c3)cc2c1=O (stereo not given)

- IC50 [3]: 99 nM
SMILES: CC(NC(=O)c1cc(-c2cnn(C3CCOCC3)c2)cnc1N)c1c(Cl)ccc(F)c1Cl (racemic)
- IC50 [1]: 3.49 µM

- inhibition [19]: 28.9%
SMILES: CC(c1c(Cl)ccc(F)c1Cl)n1cnc2ncc(-c3cnn(C4CCN(C(=O)OC(C)(C)C)CC4)c3)cc2c1=O (stereo not given)
